ChEMBL document CHEMBL4837227, “Discovery and development of 2-aminobenzimidazoles as potent antimalarials” (Eur J Med Chem, 2021)
Values after ≈ are worked out from the molar mass of the structure shown. Active and inactive are the calls of the source. The rule behind the calls is not given here.

How the values were obtained:
Plasmodium falciparum [1] = test: Antimalarial activity against Plasmodium falciparum 3D7 assessed as reduction in parasite growth measured after 72 hrs by Monash assay based fluorescence analysis; assay type: functional, organism-based; conditions: 3D7, 72 h
Outline: (§1)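 Asynchronous P. falciparum cultures were grown continuously in complete RPMI with 25 mM HEPES, 0.5% Albumax II, 0.37 mM hypoxanthine and 2.0 g/l bicarbonate. They were exposed to serially diluted compound for 72 h. Controls were DMSO (0.01%) and a reference positive control. Fluorescence was read after 2 h in the dark at room temperature. IC50 is mean SEM from technical duplicate or triplicate, at least three biological replicates.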

[2] = system: Plasmodium falciparum 3D7; test: (§2) Binding affinity to Plasmodium falciparum 3D7 AMA1 (104 to 438 residues) expressed in Escherichia coli BL21(DE3) by surface plasmon resonance assay
[3] = as §2
Plasmodium falciparum [4] = test: Antimalarial activity against synchronous ring stage of Plasmodium falciparum 3D7 assessed as parasite growth inhibition incubated for 72 hrs by Griffith assay based fluorescence analysis; assay type: functional, organism-based; conditions: 3D7, 72 h
Outline: (§3)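 22-point dose-response, 3 per log, final 40 µM top, 0.4% DMSO. 72 h at 37 °C under 90% N2/5% CO2/5% O2. DAPI stain, confocal imaging. IC50 from 4-parameter fit normalised to in-plate puromycin and DMSO controls.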

Plasmodium falciparum [5] = test: Antimalarial activity against synchronous ring stage of Plasmodium falciparum Dd2 assessed as parasite growth inhibition incubated for 72 hrs by Griffith assay based fluorescence analysis; assay type: functional, organism-based; conditions: Dd2, 72 h; outline: as §3
[6] = Selectivity index, ratio of IC50 for antimalarial activity against Plasmodium falciparum Dd2 to IC50 of antimalarial activity against Plasmodium falciparum 3D7; assay type: functional
[7] = Kinetic solubility of the compound at pH 2 measured after 30 mins by nephelometry; assay type: physicochemical; conditions: buffer, read-out: Kinetic_solubility
Outline: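 Compound in DMSO was spiked into 0.01 M HCl (pH ~2.0) at a final DMSO of 1%. After 30 min, nephelometry gave a solubility range.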

[8] = Selectivity index, ratio of IC50 for cytotoxicity against human HEK293 cells to antiplasmodial activity against Plasmodium falciparum 3D7; assay type: toxicity, cell-based; conditions: read-out: Ratio IC50
[9] = Metabolic stability in human liver microsomes assessed as half-life at 1 uM measured for 60 mins in presence of NADPH regenerating system by LC-MS analysis; assay type: ADME, Microsome
Outline: (§4)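 Compound was incubated at 37 °C with liver microsomes at 0.4 mg/mL protein. The reaction was started with an NADPH-regenerating system and quenched at time points over 60 min with acetonitrile containing diazepam as internal standard. No-NADPH controls were quenched at 2, 30 and 60 min.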

Plasmodium falciparum [10] = test: Antimalarial activity against artemisinin-sensitive Plasmodium falciparum Cam3.II^rev expressing wild type K13 assessed as reduction in parasite growth measured after 72 hrs by Monash assay based fluorescence analysis; assay type: functional, organism-based; outline: as §1
Plasmodium falciparum [11] = test: Selectivity index, ratio of IC50 for antimalarial activity against PfATP4 inhibitor SJ557733-resistant Plasmodium falciparum Dd2 to IC50 of antimalarial activity against Plasmodium falciparum Dd2; assay type: functional
Plasmodium falciparum [12] = test: Antimalarial activity against artemisinin-resistant Plasmodium falciparum Cam3.II^C580Y expressing K13 mutant assessed as reduction in parasite growth measured after 72 hrs by Monash assay based fluorescence analysis; assay type: functional, organism-based
Outline: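 Asynchronous culture, 72 h compound exposure. Compounds prepared at […] (twice the top concentration) in complete RPMI (25 mM HEPES, 0.5% Albumax II, 0.37 mM hypoxanthine, sodium bicarbonate), then serially diluted. Fluorescence read after 2 h room-temperature dark incubation. Negative control 0.01% DMSO. IC50 as mean SEM, n ≥ 3 biological replicates, each in technical duplicate or triplicate.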

HEK293 = test: Cytotoxicity against human HEK293 cells assessed as reduction in cell viability at 50 uM measured after 24 hrs by MTT assay; conditions: hek293, 24 h
[13] = Metabolic stability in human liver microsomes assessed as intrinsic clearance at 1 uM measured per mg protein after 60 mins in presence of NADPH regenerating system by LC-MS analysis; assay type: ADME, Microsome; conditions: read-out: CLH; outline: as §4
[14] = Metabolic stability in mouse liver microsomes assessed as intrinsic clearance at 1 uM measured per mg protein for 60 mins in presence of NADPH regenerating system by LC-MS analysis; assay type: ADME, Microsome; conditions: read-out: CLH; outline: as §4
Plasmodium falciparum [15] = test: Antiplasmodial activity against PfATP4 inhibitor SJ557733-resistant Plasmodium falciparum Dd2 assessed as reduction in parasite growth incubated for 72 hrs by Griffith assay based fluorescence analysis; assay type: functional, organism-based; conditions: Dd2, 72 h; outline: as §3
[16] = Kinetic solubility of the compound at pH 6.5 measured after 30 mins by nephelometry; conditions: buffer, read-out: Kinetic_solubility
[17] = Metabolic stability in mouse liver microsomes assessed as half-life at 1 uM measured for 60 mins in presence of NADPH regenerating system by LC-MS analysis; assay type: ADME, Microsome; outline: as §4

Nc1ccccc1-n1c(N)nc2ccccc21
IC50 (Plasmodium falciparum [1]): > 500 nM
Activity [2]: inactive

Nc1cc(N)cc(-c2nc3ccccc3[nH]2)c1
Kd [3]: 100000 nM

COc1ccccc1-n1c(N)nc2ccccc21
IC50 (Plasmodium falciparum [1]): > 500 nM
Activity [2]: inactive

Nc1nc2ccccc2n1-c1ccccc1F
IC50 (Plasmodium falciparum [1]): > 500 nM
Activity [2]: inactive

COc1ccc2nc3cc(Cl)ccc3c(Nc3cc(CN4CCCC4)c(O)c(CN4CCCC4)c3)c2n1 [PYRONARIDINE]
IC50 (Plasmodium falciparum [4]): 7.4 nM
IC50 (Plasmodium falciparum [5]): 8.3 nM
Ratio IC50 [6]: 1.1

Nc1nc2ccccc2n1-c1ccncc1O
IC50 (Plasmodium falciparum [1]): > 500 nM

Nc1nc2ccccc2n1-c1cc(Cl)ccc1O
IC50 (Plasmodium falciparum [1]): 162 nM

Nc1nc2ccccc2n1-c1cccc(O)c1
IC50 (Plasmodium falciparum [1]): > 500 nM
Activity [2]: inactive

Nc1ccccc1-n1c(S)nc2ccccc21
IC50 (Plasmodium falciparum [1]): > 500 nM

Oc1ccccc1-n1cnc2ccccc21
IC50 (Plasmodium falciparum [1]): > 500 nM

Nc1cccc(-c2nc3ccccc3[nH]2)c1
Kd [3]: 500000 nM

Nc1nc2ccccc2n1-c1cccnc1O
IC50 (Plasmodium falciparum [1]): > 500 nM

Cc1ccc(O)c(-n2c(N)nc3ccccc32)c1
IC50 (Plasmodium falciparum [1]): 56 nM

COc1cccc(O)c1-n1c(N)nc2ccccc21
IC50 (Plasmodium falciparum [1]): 183 nM

Nc1ccc(-n2c(N)nc3ccccc32)cc1
IC50 (Plasmodium falciparum [1]): > 500 nM
Activity [2]: inactive

Cc1ccc(-n2c(N)nc3ccccc32)c(O)c1
solubility kinetic at 0.5 h [7]: > 100 µg/mL
selectivity ratio [8]: > 1000
IC50 (Plasmodium falciparum [4]): 13.5 nM
half-life at 1 µM [9]: 2.7 h
IC50 (Plasmodium falciparum [1]): 42 nM
IC50 (Plasmodium falciparum [10]): 140 nM
Ratio IC50 (Plasmodium falciparum [11]): 0.5
IC50 (Plasmodium falciparum [12]): 81 nM
Activity (HEK293): Non-Toxic
microsomal CLint at 1 µM [13]: 11 µL/min/mg
microsomal CLint at 1 µM [14]: 97 µL/min/mg
IC50 (Plasmodium falciparum [5]): 31.7 nM
IC50 (Plasmodium falciparum [15]): 17.5 nM
Ratio IC50 [6]: 2.3
solubility kinetic at 0.5 h [16]: 25 µg/mL (≈ 104 µM)
half-life at 1 µM [17]: 0.3 h

Oc1ccccc1-n1c(NCC2CCCCC2)nc2ccccc21
IC50 (Plasmodium falciparum [1]): 224 nM

Nc1nc2ccccc2n1[C@H]1CCC[C@@H]1O
IC50 (Plasmodium falciparum [1]): > 500 nM

Nc1nc2ccccc2n1-c1cccc2ccoc12
IC50 (Plasmodium falciparum [1]): > 500 nM

COc1ccc(-n2c(N)nc3ccccc32)cc1
IC50 (Plasmodium falciparum [1]): > 500 nM
Activity [2]: inactive

Cc1cccc(O)c1-n1c(N)nc2ccccc21
IC50 (Plasmodium falciparum [1]): 135 nM

CC(C)CNc1nc2ccccc2n1-c1ccccc1O
IC50 (Plasmodium falciparum [1]): 356 nM

Nc1nc2ccccc2n1-c1ccc(O)cc1
IC50 (Plasmodium falciparum [1]): > 500 nM
Activity [2]: inactive

COc1ccc(C[C@H](N)C(=O)N[C@H]2[C@@H](O)[C@H](n3cnc4c(N(C)C)ncnc43)O[C@@H]2CO)cc1 [PUROMYCIN]
IC50 (Plasmodium falciparum [4]): 149 nM
IC50 (Plasmodium falciparum [5]): 114 nM
Ratio IC50 [6]: 0.8

Nc1nc2ccccc2n1-c1ncccc1O
IC50 (Plasmodium falciparum [1]): > 500 nM

Nc1ncccc1-c1ccccc1O
IC50 (Plasmodium falciparum [1]): > 500 nM

Oc1cccc(-c2nc3ccccc3[nH]2)c1
Kd [3]: 800000 nM

Cc1cccc(-n2c(N)nc3ccccc32)c1O
IC50 (Plasmodium falciparum [1]): 61 nM

Nc1nc2ccccc2n1-c1ccc2ccccc2c1O
selectivity ratio [8]: > 1000
IC50 (Plasmodium falciparum [1]): 38 nM
IC50 (Plasmodium falciparum [10]): 105 nM
IC50 (Plasmodium falciparum [12]): 114 nM
Activity (HEK293): Non-Toxic

CCc1nc(N)nc(N)c1-c1ccc(Cl)cc1 [PYRIMETHAMINE]
IC50 (Plasmodium falciparum [4]): 4.7 nM
IC50 (Plasmodium falciparum [5]): > 40000 nM
Ratio IC50 [6]: > 8000

Nc1nc2ccccc2n1-c1c(O)cccc1Cl
IC50 (Plasmodium falciparum [1]): > 500 nM

Oc1ccccc1-n1c(NC2CCCCC2)nc2ccccc21
IC50 (Plasmodium falciparum [1]): 333 nM
